# Test results: ChEMBL document CHEMBL3227917, “Structure-activity relationships of dimeric Catharanthus alkaloids. 2. Experimental antitumor activities of N-substituted deacetylvinblastine amide (vindesine) sulfates” (J Med Chem, 1979)
# Key:
# [1] = Antitumor activity against mouse P388/VCR/I/63 cells allografted in Dublin-CDF1 mouse assessed as day of host death at 0.7 mg/kg, ip administered on days 1, 5 and 9 (reference value: 10 days); format: functional; settings: route intraperitoneal
# P388/S [2] = experiment: Antitumor activity against mouse P388/S cells allografted in CD2F1 mouse assessed as increase in host lifespan at 0.648 mg/kg, ip administered on days 1, 5 and 9; format: functional; settings: route intraperitoneal
# Procedure, shortened: (§1)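 Groups of eight male CD2F1 mice bearing P388 leukemia, run at NCI. Sulfate salts given ip on days 1, 5 and 9. Read-out is percent increase in lifespan.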
# [3] = Antitumor activity against mouse P1534 cells allografted in DBA2 mouse assessed as tumor growth inhibition at 0.9 mg/kg, ip administered on days 1,5 and 9; format: functional; settings: route intraperitoneal, read-out: TGI
# Procedure, shortened: (§2)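 P1534(J) leukemia implanted sc in DBA2 mice; agent given ip on days 1, 5 and 9 at 1.6, 1.2, 0.9 and 0.6 mg/kg in a single experiment. Activity scored as growth inhibition, –, 0–25%; +, 26–50%; ++, 51–75%; +++, 76–100%.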
# [4] = Antitumor activity against mouse P388/VCR/I/63 cells allografted in Dublin-CDF1 mouse assessed as increase in host lifespan at 0.7 mg/kg, ip administered on days 1, 5 and 9; format: functional; settings: route intraperitoneal
# Mus musculus [5] = experiment: Toxicity in CD2F1 mouse allografted with mouse P388/S cells at 3.00 mg/kg, ip administered on days 1, 5 and 9; format: organism-based; design: dose 3 mg/kg, route intraperitoneal; settings: in vivo
# [6] = Antitumor activity against mouse Gardner lymphosarcoma allografted in C3H mouse assessed as tumor growth inhibition at 0.30 mg/kg, ip administered daily for 8 to 10 days; format: functional; settings: route intraperitoneal, read-out: TGI
# Procedure, shortened: (§3)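 Gardner lymphosarcoma in C3H mice; sulfate salts unless noted, given ip daily for 8–10 days, treatment starting 8 days after tumor implantation. Tumor growth inhibition scored as –, 0–25%; +, 26–50%; ++, 51–75%; +++, 76–100%; T, lethal to ≥5 of 10 animals per group. Average of one or more tests.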
# CHO [7] = experiment: Mitotic arrest in CHO cells assessed as increase in cell accumulation at 0.002 ug/ml; format: functional, Cricetulus griseus
# Procedure, shortened: (§4)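 Chinese hamster ovary cells in tissue culture, scored for mitotic arrest as increase in cells in mitotic arrest over control: +++, 40–50%; ++, 15–40%; +, 10–15%; ±, 7–10%; –, 3–7%. Cytotoxicity noted separately.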
# [8] = Antitumor activity against mouse P388/VCR/I/63 cells allografted in Dublin-CDF1 mouse assessed as day of host death at 1.0 mg/kg, ip administered on days 1, 5 and 9 (reference value: 10 days); format: functional; settings: route intraperitoneal
# P388/VCR [9] = experiment: Antitumor activity against mouse P388/VCR cells allografted in B6D2F1 mouse assessed as increase in host lifespan at 0.60 mg/kg, ip administered on days 1, 5 and 9; format: functional; settings: dose 0.6 mg/kg; route intraperitoneal
# Procedure, shortened: (§5)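 P388/VCR leukemia in groups of 10 B6D2F1 mice, run at Lilly using the cell strain received from NCI. Sulfate salts given ip on days 1, 5 and 9. Read-out is percent increase in lifespan.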
# B16 [10] = experiment: Antitumor activity against mouse B16 cells allografted in C57BL/6 mouse assessed as prolongation of host survival at 0.60 mg/kg, ip administered on days 1,5 and 9; format: functional; settings: route intraperitoneal
# Procedure, shortened: (§6)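 B16 melanoma cells (10⁶ inoculum) implanted ip in C57BL/6 mice; groups of 10. Sulfate salts unless noted, given ip on days 1, 5 and 9. Single test. Survival prolongation is expressed as percent versus controls, with survivors counted on day 60. Toxic means deaths of ≥5 of 10 animals before the first control death.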
# [11] = Antitumor activity against mouse Gardner lymphosarcoma allografted in C3H mouse assessed as tumor growth inhibition at 0.05 mg/kg, ip administered daily for 8 to 10 days; format: functional; settings: route intraperitoneal, read-out: TGI; procedure, shortened: as §3
# [12] = Antitumor activity against mouse P388/VCR/I/63 cells allografted in Dublin-CDF1 mouse assessed as increase in host lifespan at 1.0 mg/kg, ip administered on days 1, 5 and 9; format: functional; settings: route intraperitoneal
# P388/VCR [13] = experiment: Antitumor activity against mouse P388/VCR cells allografted in B6D2F1 mouse assessed as increase in host lifespan at 0.90 mg/kg, ip administered on days 1, 5 and 9; format: functional; settings: dose 0.9 mg/kg; route intraperitoneal; procedure, shortened: as §5
# P388/VCR [14] = experiment: Antitumor activity against mouse P388/VCR cells allografted in CD2F1 mouse assessed as increase in host lifespan at 0.648 mg/kg, ip administered on days 1, 5 and 9; format: functional; settings: route intraperitoneal; procedure, shortened: as §1
# P388/VCR [15] = experiment: Antitumor activity against mouse P388/VCR cells allografted in CD2F1 mouse assessed as increase in host lifespan at 1.80 mg/kg, ip administered on days 1, 5 and 9; format: functional; settings: dose 1.8 mg/kg; route intraperitoneal
# Procedure, shortened: (§7)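 Groups of eight male CD2F1 mice, tested at the NCI. Compounds were given as sulfate salts, dosed in mg/kg ip on days 1, 5 and 9. Activity was read as percent increase in lifespan against the leukemia line.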
# Mus musculus [16] = experiment: Toxicity in CD2F1 mouse allografted with mouse P388/VCR cells at 3.00 mg/kg, ip administered on days 1, 5 and 9; format: organism-based; design: dose 3 mg/kg, route intraperitoneal; settings: in vivo
# [17] = Antitumor activity against mouse P388/VCR/I/63 cells allografted in Dublin-CDF1 mouse assessed as day of host death at 1.6 mg/kg, ip administered on days 1, 5 and 9 (reference value: 10 days); format: functional; settings: route intraperitoneal
# B16 [18] = experiment: Antitumor activity against mouse B16 cells allografted in C57BL/6 mouse assessed as prolongation of host survival at 1.20 mg/kg, ip administered on days 1,5 and 9; format: functional; settings: route intraperitoneal; procedure, shortened: as §6
# [19] = Toxicity in iv dosed mouse assessed as lethality; format: organism-based; settings: in vivo
# [20] = Antitumor activity against mouse P388/VCR/I/63 cells allografted in Dublin-CDF1 mouse assessed as increase in host lifespan at 1.6 mg/kg, ip administered on days 1, 5 and 9; format: functional; settings: route intraperitoneal
# P388/S [21] = experiment: Antitumor activity against mouse P388/S cells allografted in CD2F1 mouse assessed as increase in host lifespan at 1.80 mg/kg, ip administered on days 1, 5 and 9; format: functional; settings: dose 1.8 mg/kg; route intraperitoneal; procedure, shortened: as §7
# [22] = Antitumor activity against mouse P1534 cells allografted in DBA2 mouse assessed as tumor growth inhibition at 1.2 mg/kg, ip administered on days 1,5 and 9; format: functional; settings: route intraperitoneal, read-out: TGI; procedure, shortened: as §2
# [23] = Antitumor activity against mouse Gardner lymphosarcoma allografted in C3H mouse assessed as tumor growth inhibition at 0.40 mg/kg, ip administered daily for 8 to 10 days; format: functional; settings: route intraperitoneal, read-out: TGI; procedure, shortened: as §3
# B16 [24] = experiment: Antitumor activity against mouse B16 cells allografted in C57BL/6 mouse assessed as prolongation of host survival at 0.90 mg/kg, ip administered on days 1,5 and 9; format: functional; settings: route intraperitoneal; procedure, shortened: as §6
# [25] = Antitumor activity against mouse Gardner lymphosarcoma allografted in C3H mouse assessed as tumor growth inhibition at 0.10 mg/kg, ip administered daily for 8 to 10 days; format: functional; settings: route intraperitoneal, read-out: TGI; procedure, shortened: as §3
# P388/S [26] = experiment: Antitumor activity against mouse P388/S cells allografted in CD2F1 mouse assessed as increase in host lifespan at 1.08 mg/kg, ip administered on days 1, 5 and 9; format: functional; settings: route intraperitoneal; procedure, shortened: as §1
# CHO [27] = experiment: Mitotic arrest in CHO cells assessed as increase in cell accumulation at 0.02 ug/ml; format: functional, Cricetulus griseus; procedure, shortened: as §4
# [28] = Antitumor activity against mouse Gardner lymphosarcoma allografted in C3H mouse assessed as tumor growth inhibition at 0.20 mg/kg, ip administered daily for 8 to 10 days; format: functional; settings: route intraperitoneal, read-out: TGI; procedure, shortened: as §3
# P388/VCR [29] = experiment: Antitumor activity against mouse P388/VCR cells allografted in B6D2F1 mouse assessed as increase in host lifespan at 1.20 mg/kg, ip administered on days 1, 5 and 9; format: functional; settings: dose 1.2 mg/kg; route intraperitoneal; procedure, shortened: as §5
# [30] = Antitumor activity against mouse P1534 cells allografted in DBA2 mouse assessed as tumor growth inhibition at 0.6 mg/kg, ip administered on days 1,5 and 9; format: functional; settings: route intraperitoneal, read-out: TGI; procedure, shortened: as §2
# P388/VCR [31] = experiment: Antitumor activity against mouse P388/VCR cells allografted in CD2F1 mouse assessed as increase in host lifespan at 1.08 mg/kg, ip administered on days 1, 5 and 9; format: functional; settings: route intraperitoneal; procedure, shortened: as §1
# CHO [32] = experiment: Mitotic arrest in CHO cells assessed as increase in cell accumulation at 0.2 ug/ml; format: functional, Cricetulus griseus; procedure, shortened: as §4
# [33] = Antitumor activity against mouse P1534 cells allografted in DBA2 mouse assessed as tumor growth inhibition at 1.6 mg/kg, ip administered on days 1,5 and 9; format: functional; settings: route intraperitoneal, read-out: TGI; procedure, shortened: as §2
compound,measurement,setting,value
CC[C@]1(O)C[C@H]2CN(CCc3c([nH]c4ccccc34)[C@@](C(=O)OC)(c3cc4c(cc3OC)N(C)[C@H]3[C@@](O)(C(=O)NCCSSCCNC(=O)[C@@]5(O)[C@H](O)[C@]6(CC)C=CCN7CC[C@@]8(c9cc([C@@]%10(C(=O)OC)C[C@@H]%11CN(CCc%12c%10[nH]c%10ccccc%12%10)C[C@](O)(CC)C%11)c(OC)cc9N(C)[C@@H]58)[C@@H]76)[C@H](O)[C@]5(CC)C=CCN6CC[C@]43[C@@H]65)C2)C1.O=S(=O)(O)O,Activity,[1],18.5 days
same,Activity,P388/S [2],129%
same,inhibition in vivo at 0.9 mg/kg,[3],51%
same,Activity,[4],85%
same,Activity,Mus musculus [5],Toxic
same,inhibition in vivo at 0.3 mg/kg,[6],76%
same,Activity,CHO [7],3%
same,Activity,[8],21.5 days
same,Activity,P388/VCR [9],35%
same,survival at 0.6 mg/kg,B16 [10],115%
same,inhibition in vivo at 0.05 mg/kg,[11],0%
same,Activity,[12],115%
same,Activity,P388/VCR [13],54%
same,Activity,P388/VCR [14],50%
same,Activity,P388/VCR [15],33%
same,Activity,Mus musculus [16],Toxic
same,Activity,[17],24.5 days
same,survival at 1.2 mg/kg,B16 [18],170%
same,LD50,[19],6.9 mg/kg
same,Activity,[20],145%
same,Activity,P388/S [21],50%
same,inhibition in vivo at 1.2 mg/kg,[22],76%
same,inhibition in vivo at 0.4 mg/kg,[23],76%
same,survival at 0.9 mg/kg,B16 [24],170%
same,inhibition in vivo at 0.1 mg/kg,[25],0%
same,Activity,P388/S [26],96%
same,Activity,CHO [27],10%
same,inhibition in vivo at 0.2 mg/kg,[28],51%
same,Activity,P388/VCR [29],22%
same,inhibition in vivo at 0.6 mg/kg,[30],26%
same,Activity,P388/VCR [31],46%
same,Activity,CHO [32],15%
same,inhibition in vivo at 1.6 mg/kg,[33],76%
